Assay results reported in ChEMBL document CHEMBL5058577, “EUbOPEN Chemogenomics Library 2 (Multiplex)” (2022).

System: HEK-293T
Experiment: Multiplex assay against HEK293T
Assay type: toxicity, cell-based
Conditions: human
Method in brief: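 Four dyes were applied at seeding to live cells: Hoechst33342, BioTracker Green Microtubule Cytoskeleton Dye, MitoTracker Red and Annexin V Alexa Fluor 680. Imaging after compound addition used a CQ1 microscope at 37°C and 5% CO2. CellPathfinder machine-learning gating then sorted cells into Hoechst high-intensity objects or normal cells, normal cells into healthy, pyknosed or fragmented nuclei, and pyknosed cells into mitotic or apoptotic, with tubulin, mitochondrial-mass and membrane-permeability phenotypes given as per cents of healthy-nucleus cells.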

[1] = 12 h, 1 µM, compound concentration 1 uM, replicate 1
[2] = 12 h, 1 µM, compound concentration 1 uM, replicate 2
[3] = 12 h, 10 µM, compound concentration 10 uM, replicate 1
[4] = 12 h, 10 µM, compound concentration 10 uM, replicate 2
[5] = 24 h, 1 µM, compound concentration 1 uM, replicate 1
[6] = 24 h, 1 µM, compound concentration 1 uM, replicate 2
[7] = 24 h, 10 µM, compound concentration 10 uM, replicate 1
[8] = 24 h, 10 µM, compound concentration 10 uM, replicate 2
[9] = 48 h, 1 µM, compound concentration 1 uM, replicate 1
[10] = 48 h, 1 µM, compound concentration 1 uM, replicate 2
[11] = 48 h, 10 µM, compound concentration 10 uM, replicate 1
[12] = 48 h, 10 µM, compound concentration 10 uM, replicate 2

CCCn1c(=O)c2[nH]c(C3CCCC3)nc2n(CCC)c1=O [1,3-DIPROPYL-8-CYCLOPENTYLXANTHINE [DPCPX]]
Population Apoptotic (%) [1]: 35% | Population Fragmented Nuclei (%) [1]: 7% | Population Healthy Nuclei (%) [1]: 79% | Population Hoechst High Intensity Objects (%) [1]: 6% | Population Membrane Permeable-Phenotype (%) [1]: 0% | Population Mitochondria Different-Phenotype (%) [1]: 44% | Population Mitotic Cells (%) [1]: 64% | Population Normal (%) [1]: 93% | Population Pyknosed Nuclei (%) [1]: 12% | Population Tubulin-Different-Phenotype (%) [1]: 32% | Total Cell Count [1]: 443 | Population Apoptotic (%) [2]: 54% | Population Fragmented Nuclei (%) [2]: 3% | Population Healthy Nuclei (%) [2]: 81% | Population Hoechst High Intensity Objects (%) [2]: 3% | Population Mitochondria Different-Phenotype (%) [2]: 52% | Population Mitotic Cells (%) [2]: 45% | Population Normal (%) [2]: 96% | Population Pyknosed Nuclei (%) [2]: 14% | Population Tubulin-Different-Phenotype (%) [2]: 15% | Total Cell Count [2]: 361 | Population Apoptotic (%) [3]: 60% | Population Fragmented Nuclei (%) [3]: 12% | Population Healthy Nuclei (%) [3]: 68% | Population Hoechst High Intensity Objects (%) [3]: 5% | Population Membrane Permeable-Phenotype (%) [3]: 0% | Population Mitochondria Different-Phenotype (%) [3]: 58% | Population Mitotic Cells (%) [3]: 39% | Population Normal (%) [3]: 94% | Population Pyknosed Nuclei (%) [3]: 19% | Population Tubulin-Different-Phenotype (%) [3]: 51% | Total Cell Count [3]: 295 | Population Apoptotic (%) [4]: 54% | Population Fragmented Nuclei (%) [4]: 7% | Population Healthy Nuclei (%) [4]: 75% | Population Hoechst High Intensity Objects (%) [4]: 18% | Population Mitochondria Different-Phenotype (%) [4]: 68% | Population Mitotic Cells (%) [4]: 45% | Population Normal (%) [4]: 81% | Population Pyknosed Nuclei (%) [4]: 16% | Population Tubulin-Different-Phenotype (%) [4]: 45% | Total Cell Count [4]: 337 | Population Apoptotic (%) [5]: 26% | Population Fragmented Nuclei (%) [5]: 8% | Population Healthy Nuclei (%) [5]: 78% | Population Hoechst High Intensity Objects (%) [5]: 4% | Population Membrane Permeable-Phenotype (%) [5]: 1% | Population Mitochondria Different-Phenotype (%) [5]: 25% | Population Mitotic Cells (%) [5]: 73% | Population Normal (%) [5]: 95% | Population Pyknosed Nuclei (%) [5]: 13% | Population Tubulin-Different-Phenotype (%) [5]: 20% | Total Cell Count [5]: 610 | Population Apoptotic (%) [6]: 28% | Population Fragmented Nuclei (%) [6]: 7% | Population Healthy Nuclei (%) [6]: 82% | Population Hoechst High Intensity Objects (%) [6]: 3% | Population Membrane Permeable-Phenotype (%) [6]: 0% | Population Mitochondria Different-Phenotype (%) [6]: 45% | Population Mitotic Cells (%) [6]: 71% | Population Normal (%) [6]: 96% | Population Pyknosed Nuclei (%) [6]: 10% | Population Tubulin-Different-Phenotype (%) [6]: 19% | Total Cell Count [6]: 403 | Population Apoptotic (%) [7]: 50% | Population Fragmented Nuclei (%) [7]: 8% | Population Healthy Nuclei (%) [7]: 76% | Population Hoechst High Intensity Objects (%) [7]: 4% | Population Membrane Permeable-Phenotype (%) [7]: 0% | Population Mitochondria Different-Phenotype (%) [7]: 43% | Population Mitotic Cells (%) [7]: 50% | Population Normal (%) [7]: 95% | Population Pyknosed Nuclei (%) [7]: 14% | Population Tubulin-Different-Phenotype (%) [7]: 40% | Total Cell Count [7]: 379 | Population Apoptotic (%) [8]: 41% | Population Fragmented Nuclei (%) [8]: 7% | Population Healthy Nuclei (%) [8]: 79% | Population Hoechst High Intensity Objects (%) [8]: 15% | Population Mitochondria Different-Phenotype (%) [8]: 55% | Population Mitotic Cells (%) [8]: 58% | Population Normal (%) [8]: 84% | Population Pyknosed Nuclei (%) [8]: 13% | Population Tubulin-Different-Phenotype (%) [8]: 31% | Total Cell Count [8]: 411 | Population Apoptotic (%) [9]: 33% | Population Fragmented Nuclei (%) [9]: 11% | Population Healthy Nuclei (%) [9]: 81% | Population Hoechst High Intensity Objects (%) [9]: 1% | Population Membrane Permeable-Phenotype (%) [9]: 1% | Population Mitochondria Different-Phenotype (%) [9]: 17% | Population Mitotic Cells (%) [9]: 66% | Population Normal (%) [9]: 98% | Population Pyknosed Nuclei (%) [9]: 7% | Population Tubulin-Different-Phenotype (%) [9]: 17% | Total Cell Count [9]: 957 | Population Apoptotic (%) [10]: 39% | Population Fragmented Nuclei (%) [10]: 14% | Population Healthy Nuclei (%) [10]: 80% | Population Hoechst High Intensity Objects (%) [10]: 3% | Population Membrane Permeable-Phenotype (%) [10]: 0% | Population Mitochondria Different-Phenotype (%) [10]: 22% | Population Mitotic Cells (%) [10]: 60% | Population Normal (%) [10]: 96% | Population Pyknosed Nuclei (%) [10]: 5% | Population Tubulin-Different-Phenotype (%) [10]: 13% | Total Cell Count [10]: 593 | Population Apoptotic (%) [11]: 29% | Population Fragmented Nuclei (%) [11]: 14% | Population Healthy Nuclei (%) [11]: 76% | Population Hoechst High Intensity Objects (%) [11]: 3% | Population Membrane Permeable-Phenotype (%) [11]: 1% | Population Mitochondria Different-Phenotype (%) [11]: 37% | Population Mitotic Cells (%) [11]: 70% | Population Normal (%) [11]: 96% | Population Pyknosed Nuclei (%) [11]: 8% | Population Tubulin-Different-Phenotype (%) [11]: 30% | Total Cell Count [11]: 511 | Population Apoptotic (%) [12]: 45% | Population Healthy Nuclei (%) [12]: 75% | Population Hoechst High Intensity Objects (%) [12]: 7% | Population Membrane Permeable-Phenotype (%) [12]: 0% | Population Mitochondria Different-Phenotype (%) [12]: 36% | Population Mitotic Cells (%) [12]: 54% | Population Normal (%) [12]: 92% | Population Pyknosed Nuclei (%) [12]: 10% | Population Tubulin-Different-Phenotype (%) [12]: 23% | Total Cell Count [12]: 516

O=C(NCC(=O)N1CC[C@H](N[C@H]2CC[C@@](O)(c3ccc(-c4ncccn4)cn3)CC2)C1)c1cccc(C(F)(F)F)c1 [PF-4136309]
Population Apoptotic (%) [1]: 44% | Population Fragmented Nuclei (%) [1]: 6% | Population Healthy Nuclei (%) [1]: 80% | Population Hoechst High Intensity Objects (%) [1]: 4% | Population Membrane Permeable-Phenotype (%) [1]: 0% | Population Mitochondria Different-Phenotype (%) [1]: 41% | Population Mitotic Cells (%) [1]: 56% | Population Normal (%) [1]: 95% | Population Pyknosed Nuclei (%) [1]: 13% | Population Tubulin-Different-Phenotype (%) [1]: 32% | Total Cell Count [1]: 393 | Population Apoptotic (%) [2]: 34% | Population Fragmented Nuclei (%) [2]: 5% | Population Hoechst High Intensity Objects (%) [2]: 6% | Population Mitochondria Different-Phenotype (%) [2]: 56% | Population Mitotic Cells (%) [2]: 66% | Population Normal (%) [2]: 93% | Population Tubulin-Different-Phenotype (%) [2]: 15% | Total Cell Count [2]: 389 | Population Apoptotic (%) [3]: 39% | Population Fragmented Nuclei (%) [3]: 7% | Population Healthy Nuclei (%) [3]: 76% | Population Hoechst High Intensity Objects (%) [3]: 7% | Population Membrane Permeable-Phenotype (%) [3]: 0% | Population Mitochondria Different-Phenotype (%) [3]: 53% | Population Mitotic Cells (%) [3]: 60% | Population Normal (%) [3]: 92% | Population Pyknosed Nuclei (%) [3]: 15% | Population Tubulin-Different-Phenotype (%) [3]: 55% | Total Cell Count [3]: 358 | Population Apoptotic (%) [4]: 48% | Population Fragmented Nuclei (%) [4]: 3% | Population Healthy Nuclei (%) [4]: 81% | Population Hoechst High Intensity Objects (%) [4]: 6% | Population Mitochondria Different-Phenotype (%) [4]: 75% | Population Mitotic Cells (%) [4]: 51% | Population Normal (%) [4]: 93% | Population Pyknosed Nuclei (%) [4]: 14% | Population Tubulin-Different-Phenotype (%) [4]: 45% | Total Cell Count [4]: 295 | Population Apoptotic (%) [5]: 25% | Population Fragmented Nuclei (%) [5]: 10% | Population Healthy Nuclei (%) [5]: 80% | Population Hoechst High Intensity Objects (%) [5]: 2% | Population Membrane Permeable-Phenotype (%) [5]: 0% | Population Mitochondria Different-Phenotype (%) [5]: 26% | Population Mitotic Cells (%) [5]: 74% | Population Normal (%) [5]: 97% | Population Pyknosed Nuclei (%) [5]: 9% | Population Tubulin-Different-Phenotype (%) [5]: 15% | Total Cell Count [5]: 561 | Population Apoptotic (%) [6]: 39% | Population Fragmented Nuclei (%) [6]: 8% | Population Hoechst High Intensity Objects (%) [6]: 5% | Population Mitochondria Different-Phenotype (%) [6]: 31% | Population Mitotic Cells (%) [6]: 60% | Population Normal (%) [6]: 94% | Population Pyknosed Nuclei (%) [6]: 11% | Population Tubulin-Different-Phenotype (%) [6]: 13% | Total Cell Count [6]: 485 | Population Apoptotic (%) [7]: 35% | Population Fragmented Nuclei (%) [7]: 10% | Population Healthy Nuclei (%) [7]: 73% | Population Hoechst High Intensity Objects (%) [7]: 7% | Population Membrane Permeable-Phenotype (%) [7]: 1% | Population Mitochondria Different-Phenotype (%) [7]: 39% | Population Mitotic Cells (%) [7]: 64% | Population Normal (%) [7]: 92% | Population Pyknosed Nuclei (%) [7]: 16% | Population Tubulin-Different-Phenotype (%) [7]: 36% | Total Cell Count [7]: 450 | Population Apoptotic (%) [8]: 57% | Population Fragmented Nuclei (%) [8]: 8% | Population Healthy Nuclei (%) [8]: 80% | Population Hoechst High Intensity Objects (%) [8]: 5% | Population Membrane Permeable-Phenotype (%) [8]: 0% | Population Mitochondria Different-Phenotype (%) [8]: 54% | Population Mitotic Cells (%) [8]: 42% | Population Normal (%) [8]: 94% | Population Pyknosed Nuclei (%) [8]: 11% | Population Tubulin-Different-Phenotype (%) [8]: 27% | Total Cell Count [8]: 384 | Population Apoptotic (%) [9]: 18% | Population Fragmented Nuclei (%) [9]: 16% | Population Healthy Nuclei (%) [9]: 78% | Population Hoechst High Intensity Objects (%) [9]: 0% | Population Membrane Permeable-Phenotype (%) [9]: 1% | Population Mitochondria Different-Phenotype (%) [9]: 14% | Population Mitotic Cells (%) [9]: 81% | Population Normal (%) [9]: 99% | Population Pyknosed Nuclei (%) [9]: 4% | Population Tubulin-Different-Phenotype (%) [9]: 9% | Total Cell Count [9]: 1007 | Population Apoptotic (%) [10]: 27% | Population Healthy Nuclei (%) [10]: 77% | Population Hoechst High Intensity Objects (%) [10]: 2% | Population Membrane Permeable-Phenotype (%) [10]: 0% | Population Mitochondria Different-Phenotype (%) [10]: 16% | Population Mitotic Cells (%) [10]: 72% | Population Normal (%) [10]: 97% | Population Pyknosed Nuclei (%) [10]: 5% | Population Tubulin-Different-Phenotype (%) [10]: 11% | Total Cell Count [10]: 907 | Population Apoptotic (%) [11]: 31% | Population Fragmented Nuclei (%) [11]: 13% | Population Healthy Nuclei (%) [11]: 75% | Population Hoechst High Intensity Objects (%) [11]: 5% | Population Membrane Permeable-Phenotype (%) [11]: 0% | Population Mitochondria Different-Phenotype (%) [11]: 34% | Population Mitotic Cells (%) [11]: 68% | Population Normal (%) [11]: 94% | Population Pyknosed Nuclei (%) [11]: 11% | Population Tubulin-Different-Phenotype (%) [11]: 23% | Total Cell Count [11]: 636 | Population Apoptotic (%) [12]: 43% | Population Fragmented Nuclei (%) [12]: 11% | Population Healthy Nuclei (%) [12]: 79% | Population Hoechst High Intensity Objects (%) [12]: 4% | Population Mitochondria Different-Phenotype (%) [12]: 46% | Population Mitotic Cells (%) [12]: 56% | Population Normal (%) [12]: 95% | Population Pyknosed Nuclei (%) [12]: 8% | Population Tubulin-Different-Phenotype (%) [12]: 30% | Total Cell Count [12]: 468
